# According to ChEMBL document CHEMBL1150374, “Synthesis and anticonvulsant activity of aromatic tetramethylcyclopropanecarboxamide derivatives” (Bioorg Med Chem, 2008):
# The source made the active and inactive calls. The rule behind the calls is not given here.
# Assays:
# Mus musculus [1] = experiment: Anticonvulsant activity against maximal electroshock-induced seizures in mouse model at 300 mg/kg, ip after 0.5 hrs; assay type: functional, organism-based; parameters: dose 300 mg/kg
# Summary of the method: (§1)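 Mice dosed intraperitoneally at 300 mg/kg, in a dosing volume of 0.01 mL per gram body weight. Seizure protection was scored at the stated time after dosing. Activity is expressed as the number of animals protected over the number tested.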
# Mus musculus [2] = experiment: Anticonvulsant activity against scMet-induced seizures in mouse model at 300 mg/kg, ip after 0.5 hrs; assay type: functional, organism-based; parameters: dose 300 mg/kg; summary of the method: as §1
# Mus musculus [3] = experiment: Anticonvulsant activity against maximal electroshock-induced seizures in mouse model at 300 mg/kg, ip after 4 hrs; assay type: functional, organism-based; parameters: dose 300 mg/kg; summary of the method: as §1
# Mus musculus [4] = experiment: Anticonvulsant activity against scMet-induced seizures in mouse model at 300 mg/kg, ip after 4 hrs; assay type: functional, organism-based; parameters: dose 300 mg/kg; summary of the method: as §1
# Rattus norvegicus [5] = experiment: Anticonvulsant activity against scMet-induced seizures in orally dosed rat model; assay type: functional; conditions: po
# Summary of the method: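 Rats dosed orally in a volume of 0.04 mL per 10 g body weight. ED50 was determined with 95% confidence intervals by probit analysis.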
# Mus musculus [6] = experiment: Anticonvulsant activity against scMet-induced seizures in mouse model at 100 mg/kg; assay type: functional
# Mus musculus [7] = species on record: Mus musculus; experiment: Anticonvulsant activity against maximal electroshock-induced seizures in mouse model; assay type: functional
# Summary of the method: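 Compounds given ip to mice at 100 or 300 mg/kg, dosed at 0.01 mL per gram body weight. Maximal electroshock seizures were tested at 0.5, 2 and 4 h after dosing. Activity is reported as animals protected over animals tested, with neurotoxicity scored alongside.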
# Rattus norvegicus [8] = species on record: Rattus norvegicus; experiment: Protective index, ratio of TD50 for rat by rotarod test to ED50 for rat by MES test; assay type: functional
# Summary of the method: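 PI was calculated as TD50/ED50 from oral dosing in rats. Both values were derived by probit analysis.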
# Rattus norvegicus [9] = experiment: Anticonvulsant activity against maximal electroshock-induced seizures in orally dosed rat model; assay type: functional; conditions: po
# [10] = Toxicity in orally dosed rat by rotarod test; assay type: organism-based; conditions: in vivo, po
# Summary of the method: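 Rats dosed orally in a volume of 0.04 mL per 10 g body weight. Dose was varied until four points were established between the level causing no minimal motor impairment in any animal and the level at which all animals were impaired. TD50 was derived with 95% confidence intervals by probit analysis.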
# Mus musculus [11] = experiment: Anticonvulsant activity against maximal electroshock-induced seizures in mouse model at 300 mg/kg, ip after 2 hrs; assay type: functional, organism-based; parameters: dose 300 mg/kg; summary of the method: as §1
Compound,Activity (Mus musculus [1]),Activity (Mus musculus [2]),Activity (Mus musculus [3]),Activity (Mus musculus [4]),further results
Cc1cccc(C)c1OCC(C)NC(=O)C1C(C)(C)C1(C)C (stereo unspecified),inactive,inactive,inactive,inactive,
CCCC(CCC)C(=O)O [VALPROIC ACID],,,,,ED50 (Rattus norvegicus [5]): 646 mg/kg
CC1(C)C(C(=O)NCc2ccc(F)cc2)C1(C)C,inactive,inactive,inactive,inactive,
CC1(C)C(C(=O)NC(=O)Nc2ccccc2)C1(C)C,inactive,inactive,inactive,inactive,
CC1(C)C(C(=O)NCc2ccc(S(N)(=O)=O)cc2)C1(C)C,inactive,inactive,,inactive,
CC1(C)C(C(=O)NCc2ccccc2Cl)C1(C)C,inactive,inactive,inactive,inactive,
CC1(C)C(C(=O)NCCCc2ccccc2)C1(C)C,inactive,inactive,inactive,inactive,
CC1(C)C(C(=O)NCCc2c[nH]c3ccccc23)C1(C)C,inactive,inactive,inactive,inactive,
CC(CNC(=O)C1C(C)(C)C1(C)C)c1ccccc1 (stereo unspecified),inactive,inactive,inactive,inactive,
CC(=O)c1ccc(NC(=O)C2C(C)(C)C2(C)C)cc1,inactive,inactive,Active,inactive,
CC1(C)C(C(=O)Nc2cc(Cl)c(S(N)(=O)=O)cc2S(N)(=O)=O)C1(C)C,inactive,inactive,inactive,inactive,
CCCC(CCC)C(=O)NCc1ccccc1 [VALPROYLBENZYLAMIDE],,,,,Activity (Mus musculus [6]): 50%
CCCC(CCC)C(=O)NCc1ccc(S(N)(=O)=O)cc1,,,,,ED50 (Mus musculus [7]): 16 mg/kg
CONC(=O)C1C(C)(C)C1(C)C,,,,,ED50 (Rattus norvegicus [5]): 35 mg/kg; PI (Rattus norvegicus [8]): 10
CC(C(O)c1ccccc1)N(C)C(=O)C1C(C)(C)C1(C)C (stereo unspecified),inactive,inactive,inactive,inactive,
CC1(C)C(C(=O)Nc2ccccc2)C1(C)C,inactive,inactive,inactive,inactive,
CC1(C)C(C(=O)NCCc2ccccc2)C1(C)C,inactive,Active,inactive,inactive,
CC1(C)C(C(=O)NCc2ccccc2)C1(C)C,Active,Active,inactive,inactive,
CC1(C)C(C(=O)Nc2ccc(S(N)(=O)=O)cc2)C1(C)C,inactive,inactive,,inactive,ED50 (Rattus norvegicus [9]): 26 mg/kg; ED50 (Rattus norvegicus [5]): > 100 mg/kg; TD50 [10]: > 500 mg/kg; Activity (Mus musculus [11]): Active
"CC1(C)C(C(=O)NC(N)=O)C1(C)C [2,2,3,3-TETRAMETHYLCYCLOPROPANECARBONYLUREA]",,,,,ED50 (Rattus norvegicus [9]): 29 mg/kg
Cc1cccc(C)c1OCC(C)N (stereo unspecified) [MEXILETINE],,,,,ED50 (Mus musculus [7]): 10 mg/kg
CC(NC(=O)C1C(C)(C)C1(C)C)c1ccccc1 (stereo unspecified),inactive,inactive,inactive,inactive,
NS(=O)(=O)Cc1noc2ccccc12 [ZONISAMIDE],,,,,ED50 (Rattus norvegicus [9]): 21 mg/kg; ED50 (Rattus norvegicus [5]): > 300 mg/kg; TD50 [10]: 192 mg/kg
